In data set [1] the target is Peripheral plasma membrane protein CASK (Homo sapiens) (UniProt O14936). The data set can be described thus: Binding affinity to wild-type human partial length CASK (M1 to H315 residues) expressed in mammalian expression system assessed as remaining unbound target protein level at 1000 nM by Kinomescan method relative to control. In outline:
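KINOMEscan competition binding profile across a panel of 468 kinases and mutants, with the inhibitor tested at a single concentration of 1 μM. Binding is reported as percent of control, meaning signal relative to a DMSO control.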

The target in data set [2] is Mitogen-activated protein kinase kinase kinase 14 (Homo sapiens) (UniProt Q99558). The data set can be described thus: Binding affinity to wild-type human partial length NIK (L318 to P947 residues) expressed in mammalian expression system assessed as remaining unbound target protein level at 1000 nM by Kinomescan method relative to control.
Data set [3] addresses Serine/threonine-protein kinase TAO2 (Homo sapiens) (UniProt Q9UL54). The data set can be described thus: Binding affinity to wild-type human partial length TAOK2 (M1 to A320 residues) expressed in mammalian expression system assessed as remaining unbound target protein level at 1000 nM by Kinomescan method relative to control.
Data set [4] can be described thus: MRT (0 to t) in mouse at 3 mg/kg, iv by LC-MS/MS analysis. Format: ADME, organism-based. The conditions noted are these: in vivo.
The target of a further data set is CDK9/cyclin T1 (Homo sapiens, UniProt P50750). The data set can be described thus: Inhibition of recombinant full length His-tagged human CDK9/CyclinT1 expressed in baculovirus expression system.
In data set [5] the target is Myosin light chain kinase family member 4 (Homo sapiens) (UniProt Q86YV6). Nature of the data set: Binding affinity to wild-type human partial length MYLK4 (V79 to S380 residues) expressed in bacterial expression system assessed as remaining unbound target protein level at 1000 nM by Kinomescan method relative to control. The essentials:
(§1)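 KINOMEscan binding panel of 468 kinases/mutants. Inhibitor was tested at a single concentration of 1 μM. Binding is reported as percent of control, defined relative to a DMSO control.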

For data set [6], the target named is Serine/threonine-protein kinase pim-3 (Homo sapiens) (UniProt Q86V86). The data set can be described thus: Binding affinity to wild-type human partial length PIM3 (G16 to A317 residues) expressed in bacterial expression system assessed as remaining unbound target protein level at 1000 nM by Kinomescan method relative to control.
In a further data set the test system is MV4-11. Nature of the data set: Induction of apoptosis in human MV4-11 cells assessed as decrease in XIAP level up to 3 uM after 2 hrs by immunoblotting analysis. Format: functional, cell-based.
Data set [7] has as its target Mitogen-activated protein kinase kinase kinase 10 (Homo sapiens) (UniProt Q02779). The data set can be described thus: Binding affinity to wild-type human partial length MLK2 (V52 to W380 residues) expressed in bacterial expression system assessed as remaining unbound target protein level at 1000 nM by Kinomescan method relative to control. The essentials: as §1
Data set [8] concerns the target Tyrosine-protein kinase HCK (Homo sapiens) (UniProt P08631). Nature of the data set: Binding affinity to wild-type human full length HCK (M22 to P526 residues) expressed in bacterial expression system assessed as remaining unbound target protein level at 1000 nM by Kinomescan method relative to control. In outline:
(§2)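 Single-point competition binding screen across a panel of 468 kinases and mutants, with the inhibitor at 1 μM. Binding is read out as percent of a DMSO control, and targets below 1 percent control were classed as strong binders.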

In data set [9] the target is Mitogen-activated protein kinase 1 (Homo sapiens) (UniProt P28482). Nature of the data set: Binding affinity to wild-type human full length ERK2 (M1 to S360 residues) expressed in bacterial expression system assessed as remaining unbound target protein level at 1000 nM by Kinomescan method relative to control. The essentials: as §2
Data set [10] addresses Epidermal growth factor receptor (Homo sapiens) (UniProt P00533). The data set can be described thus: Binding affinity to human partial length EGFR L747-T751del/Sins mutant expressed in bacterial expression system assessed as remaining unbound target protein level at 1000 nM by Kinomescan method relative to control. In outline:
(§3)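 KINOMEscan competition-binding profiling across the panel of 468 kinases and mutants, with inhibitor tested at 1 μM. Binding is expressed as percent of control, with DMSO as the reference control.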

The target of data set [11] is Serine/threonine-protein kinase 17A (Homo sapiens) (UniProt Q9UEE5). The data set can be described thus: Binding affinity to wild-type human partial length DRAK1 (R32 to E363 residues) expressed in bacterial expression system assessed as remaining unbound target protein level at 1000 nM by Kinomescan method relative to control.
For data set [12], the target named is Protein kinase C iota type (Homo sapiens) (UniProt P41743). Nature of the data set: Binding affinity to wild-type human partial length PRKCI (H215 to V587 residues) expressed in mammalian expression system assessed as remaining unbound target protein level at 1000 nM by Kinomescan method relative to control.
Data set [13] has as its target Serine/threonine-protein kinase D3 (Homo sapiens) (UniProt O94806). The data set can be described thus: Binding affinity to wild-type human partial length PRKD3 (S543 to E863 residues) expressed in bacterial expression system assessed as remaining unbound target protein level at 1000 nM by Kinomescan method relative to control.
A further data set concerns HL-60. The data set can be described thus: Induction of apoptosis in human HL60 cells assessed as decrease in c-MYC level after 2 hrs by immunoblotting analysis. In kind it is functional, cell-based.
The target of data set [14] is Receptor-type tyrosine-protein kinase FLT3 (Homo sapiens) (UniProt P36888). Nature of the data set: Binding affinity to wild-type human partial length autoinhibited FLT3 (H564 to Y969 residues) expressed in mammalian expression system assessed as remaining unbound target protein level at 1000 nM by Kinomescan method relative to control.
The target in data set [15] is Myosin light chain kinase 2, skeletal/cardiac muscle (Homo sapiens) (UniProt Q9H1R3). Nature of the data set: Binding affinity to wild-type human partial length MYLK2 (D258 to K570 residues) expressed in bacterial expression system assessed as remaining unbound target protein level at 1000 nM by Kinomescan method relative to control. In outline:
as §1

The target of data set [16] is Mitogen-activated protein kinase kinase kinase 20 (Homo sapiens) (UniProt Q9NYL2). The data set can be described thus: Binding affinity to wild-type human partial length ZAK (M1 to L331 residues) expressed in bacterial expression system assessed as remaining unbound target protein level at 1000 nM by Kinomescan method relative to control.
Data set [17] deals with Serine/threonine-protein kinase WNK2 (Homo sapiens) (UniProt Q9Y3S1). The data set can be described thus: Binding affinity to wild-type human partial length WNK2 (V47 to D482 residues) expressed in mammalian expression system assessed as remaining unbound target protein level at 1000 nM by Kinomescan method relative to control.
The species named for a further data set is Homo sapiens. Nature of the data set: Selectivity ratio of IC50 for recombinant GST-tagged human full length CDK14/cyclin Y (2 to end residues) to IC50 for recombinant full length His-tagged human CDK9/CyclinT1.
Data set [18] has as its target Cyclin-dependent kinase 5 (Homo sapiens) (UniProt Q00535). Nature of the data set: Binding affinity to wild-type human full length CDK5 (M1 to P292 residues) expressed in bacterial expression system assessed as remaining unbound target protein level at 1000 nM by Kinomescan method relative to control. The essentials: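 KINOMEscan competitive binding profile at 1 μM inhibitor. Remaining target binding reported as percent of DMSO control.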

The subject of data set [19] is Epidermal growth factor receptor (Homo sapiens), P00533 [L861Q]. The data set can be described thus: Binding affinity to human partial length EGFR L861Q mutant (R669 to V1011 residues) expressed in bacterial expression system assessed as remaining unbound target protein level at 1000 nM by Kinomescan method relative to control. In outline: as §3

The source made the active and inactive calls. The calls are words filed in the database; no cut-off is given here. A value given as a limit tells only on which side of the number the result lay.

Serine/threonine-protein kinase TAO2 (Homo sapiens), sequence (Q9UL54 whole entry, the tested form may be a part): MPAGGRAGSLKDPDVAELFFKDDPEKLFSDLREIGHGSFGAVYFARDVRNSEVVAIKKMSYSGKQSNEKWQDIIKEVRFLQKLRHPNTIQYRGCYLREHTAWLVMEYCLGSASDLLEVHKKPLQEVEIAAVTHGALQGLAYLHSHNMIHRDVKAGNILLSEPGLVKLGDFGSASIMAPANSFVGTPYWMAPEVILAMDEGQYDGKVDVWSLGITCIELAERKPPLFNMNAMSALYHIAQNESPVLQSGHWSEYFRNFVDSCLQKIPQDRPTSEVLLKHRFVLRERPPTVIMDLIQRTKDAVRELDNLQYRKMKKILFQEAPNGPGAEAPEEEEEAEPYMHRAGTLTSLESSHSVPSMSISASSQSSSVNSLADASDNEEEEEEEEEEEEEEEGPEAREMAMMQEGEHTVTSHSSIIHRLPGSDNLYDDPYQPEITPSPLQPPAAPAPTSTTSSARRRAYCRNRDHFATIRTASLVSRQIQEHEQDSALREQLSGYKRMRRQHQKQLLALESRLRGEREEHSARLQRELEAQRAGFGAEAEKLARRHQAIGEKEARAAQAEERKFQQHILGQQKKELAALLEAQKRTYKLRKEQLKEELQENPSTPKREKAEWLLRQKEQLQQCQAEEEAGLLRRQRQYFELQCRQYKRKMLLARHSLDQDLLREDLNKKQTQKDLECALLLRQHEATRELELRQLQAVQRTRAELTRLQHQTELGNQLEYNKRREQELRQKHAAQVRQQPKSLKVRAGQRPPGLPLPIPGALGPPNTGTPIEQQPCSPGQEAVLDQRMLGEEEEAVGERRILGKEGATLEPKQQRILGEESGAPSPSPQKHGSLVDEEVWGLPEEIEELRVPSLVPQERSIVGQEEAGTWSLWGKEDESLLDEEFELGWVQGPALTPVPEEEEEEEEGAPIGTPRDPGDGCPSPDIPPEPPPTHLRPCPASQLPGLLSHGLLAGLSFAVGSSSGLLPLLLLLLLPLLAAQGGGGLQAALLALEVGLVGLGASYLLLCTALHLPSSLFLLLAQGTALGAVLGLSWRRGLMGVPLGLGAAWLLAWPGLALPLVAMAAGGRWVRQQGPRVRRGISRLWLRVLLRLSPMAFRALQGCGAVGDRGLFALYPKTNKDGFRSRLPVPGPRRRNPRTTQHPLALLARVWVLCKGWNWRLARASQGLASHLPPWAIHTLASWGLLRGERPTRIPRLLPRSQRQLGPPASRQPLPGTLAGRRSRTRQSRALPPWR
Receptor-type tyrosine-protein kinase FLT3 (Homo sapiens), sequence (P36888 whole entry, the tested form may be a part): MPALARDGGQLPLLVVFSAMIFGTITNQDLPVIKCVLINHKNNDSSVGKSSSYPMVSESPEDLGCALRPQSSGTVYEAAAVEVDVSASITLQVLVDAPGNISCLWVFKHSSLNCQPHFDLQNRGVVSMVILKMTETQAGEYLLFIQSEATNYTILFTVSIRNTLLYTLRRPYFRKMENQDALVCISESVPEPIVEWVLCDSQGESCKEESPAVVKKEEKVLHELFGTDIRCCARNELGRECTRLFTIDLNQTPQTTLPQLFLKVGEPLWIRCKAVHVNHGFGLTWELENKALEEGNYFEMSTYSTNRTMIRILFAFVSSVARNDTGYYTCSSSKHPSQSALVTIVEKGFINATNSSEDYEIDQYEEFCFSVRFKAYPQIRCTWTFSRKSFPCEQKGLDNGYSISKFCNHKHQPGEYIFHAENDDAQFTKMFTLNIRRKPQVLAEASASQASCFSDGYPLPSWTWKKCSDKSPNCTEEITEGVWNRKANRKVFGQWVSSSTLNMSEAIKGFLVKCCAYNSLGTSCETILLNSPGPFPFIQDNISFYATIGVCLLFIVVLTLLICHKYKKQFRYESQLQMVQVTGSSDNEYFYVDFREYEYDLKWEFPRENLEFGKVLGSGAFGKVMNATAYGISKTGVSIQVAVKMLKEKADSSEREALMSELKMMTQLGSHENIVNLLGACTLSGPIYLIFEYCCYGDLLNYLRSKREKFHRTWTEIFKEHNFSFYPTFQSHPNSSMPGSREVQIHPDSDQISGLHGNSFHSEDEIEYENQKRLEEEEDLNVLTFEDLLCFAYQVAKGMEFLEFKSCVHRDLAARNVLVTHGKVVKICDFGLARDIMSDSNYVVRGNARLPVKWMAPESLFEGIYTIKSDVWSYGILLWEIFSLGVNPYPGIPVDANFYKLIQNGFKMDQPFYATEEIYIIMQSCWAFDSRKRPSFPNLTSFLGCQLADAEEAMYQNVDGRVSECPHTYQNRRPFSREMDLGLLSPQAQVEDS
Mitogen-activated protein kinase kinase kinase 20 (Homo sapiens), sequence (Q9NYL2 2-800 limits assumed): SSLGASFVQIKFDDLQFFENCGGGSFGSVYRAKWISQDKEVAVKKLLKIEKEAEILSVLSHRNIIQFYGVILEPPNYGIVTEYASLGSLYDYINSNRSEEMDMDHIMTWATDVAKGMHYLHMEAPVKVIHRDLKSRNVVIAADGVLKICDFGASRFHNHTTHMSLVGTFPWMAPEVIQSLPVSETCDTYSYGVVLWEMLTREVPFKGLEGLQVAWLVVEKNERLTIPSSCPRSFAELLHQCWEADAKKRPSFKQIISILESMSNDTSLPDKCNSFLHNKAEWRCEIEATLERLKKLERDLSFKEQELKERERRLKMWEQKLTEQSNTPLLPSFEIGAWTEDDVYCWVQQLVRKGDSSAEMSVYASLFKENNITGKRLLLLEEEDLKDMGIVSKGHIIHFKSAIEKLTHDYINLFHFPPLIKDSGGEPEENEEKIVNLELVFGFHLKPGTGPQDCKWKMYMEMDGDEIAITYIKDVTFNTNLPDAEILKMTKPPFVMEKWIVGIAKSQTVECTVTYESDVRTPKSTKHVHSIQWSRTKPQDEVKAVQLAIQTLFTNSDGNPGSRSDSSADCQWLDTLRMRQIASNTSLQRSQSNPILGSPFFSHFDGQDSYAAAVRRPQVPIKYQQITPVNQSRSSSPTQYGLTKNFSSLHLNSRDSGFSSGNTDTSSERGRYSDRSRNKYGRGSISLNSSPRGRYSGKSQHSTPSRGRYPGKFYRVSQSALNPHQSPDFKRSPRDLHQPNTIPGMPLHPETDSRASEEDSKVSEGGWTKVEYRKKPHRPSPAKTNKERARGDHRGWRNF
Peripheral plasma membrane protein CASK (Homo sapiens), sequence (O14936 whole entry, the tested form may be a part): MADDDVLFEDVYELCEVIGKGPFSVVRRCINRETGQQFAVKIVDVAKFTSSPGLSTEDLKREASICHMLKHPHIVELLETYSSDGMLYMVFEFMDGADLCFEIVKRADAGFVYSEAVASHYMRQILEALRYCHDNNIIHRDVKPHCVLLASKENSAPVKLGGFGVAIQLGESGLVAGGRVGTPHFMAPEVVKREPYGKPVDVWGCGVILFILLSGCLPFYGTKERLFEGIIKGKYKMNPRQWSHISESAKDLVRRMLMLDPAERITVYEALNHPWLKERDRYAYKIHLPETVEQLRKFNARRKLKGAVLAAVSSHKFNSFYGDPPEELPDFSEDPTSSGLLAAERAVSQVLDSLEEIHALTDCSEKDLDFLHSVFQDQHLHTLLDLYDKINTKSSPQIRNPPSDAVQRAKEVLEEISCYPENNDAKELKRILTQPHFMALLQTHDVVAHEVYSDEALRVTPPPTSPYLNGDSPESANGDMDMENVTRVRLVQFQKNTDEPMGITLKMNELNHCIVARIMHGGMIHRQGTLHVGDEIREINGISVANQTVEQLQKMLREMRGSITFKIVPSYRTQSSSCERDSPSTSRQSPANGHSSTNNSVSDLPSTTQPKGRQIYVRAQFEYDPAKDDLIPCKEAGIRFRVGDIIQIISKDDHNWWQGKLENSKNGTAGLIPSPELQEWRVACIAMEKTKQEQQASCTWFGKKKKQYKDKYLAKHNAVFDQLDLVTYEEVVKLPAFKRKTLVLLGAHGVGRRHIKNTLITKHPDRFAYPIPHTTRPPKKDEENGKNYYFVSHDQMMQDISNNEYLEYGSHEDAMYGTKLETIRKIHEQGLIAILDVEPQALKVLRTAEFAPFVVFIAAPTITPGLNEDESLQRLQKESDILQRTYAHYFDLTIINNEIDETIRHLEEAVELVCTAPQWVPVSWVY
Protein kinase C iota type (Homo sapiens), sequence (P41743 whole entry, the tested form may be a part): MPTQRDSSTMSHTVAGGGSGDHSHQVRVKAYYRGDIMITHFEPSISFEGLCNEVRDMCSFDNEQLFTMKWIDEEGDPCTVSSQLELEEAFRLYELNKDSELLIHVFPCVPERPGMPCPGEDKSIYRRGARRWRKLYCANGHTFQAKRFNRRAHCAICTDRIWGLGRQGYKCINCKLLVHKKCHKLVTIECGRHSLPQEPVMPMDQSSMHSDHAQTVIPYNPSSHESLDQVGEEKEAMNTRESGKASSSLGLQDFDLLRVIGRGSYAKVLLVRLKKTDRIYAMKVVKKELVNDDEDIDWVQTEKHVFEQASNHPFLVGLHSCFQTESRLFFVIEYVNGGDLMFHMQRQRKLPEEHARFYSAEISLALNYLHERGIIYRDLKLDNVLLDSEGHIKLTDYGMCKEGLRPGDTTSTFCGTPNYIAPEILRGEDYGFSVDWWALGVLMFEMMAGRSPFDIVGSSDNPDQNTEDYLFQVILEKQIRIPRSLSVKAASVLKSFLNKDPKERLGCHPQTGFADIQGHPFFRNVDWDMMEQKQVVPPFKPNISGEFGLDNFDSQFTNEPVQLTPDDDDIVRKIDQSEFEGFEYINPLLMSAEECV
Cyclin-dependent kinase 5 (Homo sapiens), sequence (Q00535 whole entry, looked up, the tested form may be a part): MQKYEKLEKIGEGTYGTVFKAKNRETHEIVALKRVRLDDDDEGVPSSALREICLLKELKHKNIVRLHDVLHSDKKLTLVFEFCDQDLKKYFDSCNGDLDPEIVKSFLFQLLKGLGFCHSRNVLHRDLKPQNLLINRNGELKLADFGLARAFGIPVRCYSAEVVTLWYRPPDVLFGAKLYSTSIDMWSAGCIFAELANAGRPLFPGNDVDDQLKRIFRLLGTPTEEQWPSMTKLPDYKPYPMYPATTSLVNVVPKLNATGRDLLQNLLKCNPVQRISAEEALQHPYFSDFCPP

As a reminder, the MRT last is a mean duration of stay, worked out from the concentration-time curve. In general, IC50 refers to the concentration at which inhibition is half-maximal. For `COCCN[C@H]1CC[C@H](Nc2cc(-c3csc(NCC4(C#N)CCOCC4)n3)c(Cl)cn2)CC1`, the Activity in [1] was determined as 81%; in data set [2], 100%; in data set [3], 60%; in data set [5] it was 94%; in data set [6], 65%; in data set [7], 99%. The Activity in [8] was 100%; in data set [9] it was 96%; in data set [10] it was 90%; in data set [11] it was 100%; in [12], 100%; in data set [13] it was 89%. Besides, the Activity entry was “Dose-dependent effect” in the data set with HL-60; 100% in data set [14]; 93% in data set [15]; 96% in data set [16]; 92% in [17]; 94% in data set [18]. In data set [19], the Activity worked out at 76%. This compound also yielded an MRT last in data set [4] of 1.25 h. The IC50 at CDK9/cyclin T1 was determined as 1 nM. Further, the outcome with MV4-11 was inactive. Moreover, in the data set filed under Homo sapiens, the Ratio IC50 is above 1000.
